This experiment relates to aryl hydrocarbon receptor (Cavia porcellus). As to the kind of experiment: AhR activators driving DRE binding, late-stage follow-up, counter-screen for AhR activator project, biochemical, radiometric EMSA, guinea pig liver cytosol (AID 624402). To be noted: stronger effect = higher value. Put shortly:
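System: guinea pig hepatic cytosol, AhR / Buffer or medium: HEDG, pH 7.5 / Probe or stimulus: Poly dIdC and [32P]-DRE probe / Dosing: single 10 µM compound dose per reaction / Timing: 2.5 h compound exposure at room temperature, 15 min per later addition / Signal: radiometric EMSA, phosphorimaging / Control set: 20 nM TCDD reference / Replicates: triplicates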

The source made the active and inactive calls.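 How the source made its calls: active means binding altered by at least 10% in every panel; inactive means the rest.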

In general, inhibition refers to how much of the control response was suppressed. Take `O=C(CSc1nc2ccccc2s1)Nc1ccc(Cl)cn1`: the inhibition (run 1, at 10 µM) is 16.3% and the inhibition (run 2, at 10 µM) was 19.4%.
On the same counts, the results for `COc1ccc(Nc2cc(Cl)nc(N)n2)cc1OC` are 7.5% (inactive) and 5.6% (inactive).
The matching figures for `Cc1cccc(NC(=O)c2cc(-c3ccc(C)cc3O)n[nH]2)c1`: 8.2% (inactive) and 4.3% (inactive).
On the same counts, the results for `Cc1cccc(C)c1NC(=O)c1ccc(C(=O)Nc2c(C)cccc2C)nc1` are 8.6% (inactive) and 9% (inactive).
For `COc1ccc(Cl)cc1NC(=O)c1ccc(C(=O)Nc2cc(Cl)ccc2OC)nc1`, the inhibition is, setting by setting: (run 1, at 10 µM) 9.7% (inactive); (run 2, at 10 µM) 8.4% (inactive).
On the same counts, the results for `CCOC(=O)c1c(C)nn(-c2cc(Cl)ccc2Cl)c1C` are 8.4% (inactive) and 5.4% (inactive).
With `Nc1nc(Cl)cc(Nc2ccc(Oc3ccccc3)cc2)n1`, the inhibition runs as follows: (run 1, at 10 µM) 10.9% (inactive); (run 2, at 10 µM) 8.5% (inactive).
For `Cc1ccc(-c2cc(-c3ccc(F)cc3)n[nH]2)c(O)c1`, the inhibition is 50.8% (run 1, at 10 µM) and 47.5% (run 2, at 10 µM).
Turning to `Cc1cc(Br)cc(C)c1Nc1ccnc(Nc2ccc(C#N)cc2)n1`, the inhibition was 5.8% (inactive) (run 1, at 10 µM) and 5.3% (inactive) (run 2, at 10 µM).
As to `CCOc1ccccc1NC(=O)c1ccc(C(=O)Nc2ccccc2OCC)nc1`, the inhibition by setting is: (run 1, at 10 µM) 6.4% (inactive); (run 2, at 10 µM) 4.4% (inactive).
The matching figures for `Nc1nc(Cl)cc(Nc2ccccc2F)n1`: 15.4% and 12.5%.
For the compound `Cc1ccc(NC(=O)c2ccc(C(=O)Nc3ccc(C)cc3C)nc2)c(C)c1`, the inhibition reads like this: (run 1, at 10 µM) 13.3%; (run 2, at 10 µM) 9.3% (inactive).
The matching figures for `CN(Cc1cc(-c2cccs2)n[nH]1)Cc1coc2ccccc2c1=O`: 22.1% and 19%.
The matching figures for `Cc1cc(Nc2ccc(F)cc2)nc(N)n1`: 9.6% (inactive) and 5.6% (inactive).
The matching figures for `COc1ccc(NC(=O)c2ccc(C(=O)Nc3ccc(OC)cc3OC)nc2)c(OC)c1`: 6.9% (inactive) and 11.8% (inactive).
Turning to `O=C(CSc1nc(-c2ccc(F)cc2)cs1)Nc1ccccn1`, the inhibition (run 1, at 10 µM) is 9.5% (inactive) and the inhibition (run 2, at 10 µM) was 7.1% (inactive).
On the same counts, the results for `Cc1ccc(-c2cc(-c3ccc(Cl)cc3)n[nH]2)c(O)c1` are 32.8% and 28.8%.
The matching figures for `COc1ccc(Nc2cc(Cl)nc(N)n2)cc1`: 10% (inactive) and 7.1% (inactive).
For the compound `O=C(CSc1nc2ccccc2s1)Nc1ccccn1`, the inhibition is, setting by setting: (run 1, at 10 µM) 41.3%; (run 2, at 10 µM) 38.5%.
On the same counts, the results for `Cc1ccnc(NC(=O)CSc2nc3ccccc3s2)c1` are 19.7% and 17.3%.
On to `Cc1ccc(O)c(-c2cc(-c3ccccc3Cl)[nH]n2)c1`, for which the inhibition was 58.4% (run 1, at 10 µM) and 51.9% (run 2, at 10 µM).
On the same counts, the results for `Cc1ccc(-c2cc(-c3cccc(F)c3)n[nH]2)c(O)c1` are 42.7% and 39.8%.
The matching figures for `COc1ccc(O)c(-c2cc(-c3cccs3)[nH]n2)c1`: 6.4% (inactive) and 5.5% (inactive).
For `Cc1csc(SCC(=O)Nc2ccccn2)n1`, the inhibition is 6.2% (inactive) (run 1, at 10 µM) and 6.7% (inactive) (run 2, at 10 µM).
On the same counts, the results for `COc1ccc(-c2cc(-c3ccc(C)cc3O)[nH]n2)cc1` are 4.8% (inactive) and 3.2% (inactive).
